Like-named read-outs stand apart in the source and are kept apart here. Values belong to the compound of their own block, whether it stands above or below them.
Columns and labels:
[1] = type: in vivo, healthy Korean male volunteers; conditions: for Pharmacokinetic effect on the co-administered drug: steady-state gemigliptin 50 mg, single-dose glimepiride 4 mg
How it was run: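 Randomized open-label crossover. Oral gemigliptin 50 mg once daily for 6 days with glimepiride 4 mg co-administered on day 7, versus single glimepiride 4 mg. Heparinized plasma was sampled to 24 h (days 6–7 at 0–14 h, day 8 at 0 h). LC–MS/MS; LLOQ 0.5 ng/mL gemigliptin, 1 ng/mL glimepiride. Non-compartmental AUC by linear-up/log-down trapezoidal method. Log-transformed GMRs with 90 % CI from mixed-effects ANOVA.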

[2] = cited from earlier work; for t max: oral
[3] = cited from earlier work
[4] = stated as known, no reference given; cited from earlier work
[5] = system: cytochrome P450 (CYP); conditions: cited from earlier work
[6] = Tolerability assessments; type: in vivo, healthy Korean male volunteers
How it was run: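 Subjects receiving more than one dose were included. Medical staff monitored adverse events after dosing. Vital signs were taken seated after ≥5 min rest. 12-lead ECG was recorded before blood sampling. Physical examinations were done, and hematology, biochemistry and urinalysis were drawn after >8 h fasting. Investigators judged abnormal findings for clinical significance and relation to study drug.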

[7] = cited from earlier work; remark: listed apart in the source
[8] = glimepiride 4 mg + gemigliptin 50 mg, day 7
[9] = glimepiride 4 mg single dose only
[10] = another study, subjects all Caucasian
[11] = single-dose 4 mg, healthy volunteers, ref Malerczyk et al. [20]
[12] = single ascending-dose study, healthy volunteers, 50–400 mg
[13] = plasma, glimepiride 4 mg single dose only

Compound: CCC1=C(C)CN(C(=O)NCCc2ccc(S(=O)(=O)NC(=O)N[C@H]3CC[C@H](C)CC3)cc2)C1=O [Glimepiride]
t max, median (min–max) [1, 8]: 3.0 (2.0–5.0) h | t max, median (min–max) [1, 9]: 4.0 (2.0–5.0) h | Pharmacokinetic effect on the co-administered drug [1]: no pharmacokinetic effects on steady-state gemigliptin | accumulation ([2]; after multiple dosing): without accumulation | oral absorption ([2]; after oral administration): completely absorbed | AUClast (geometric mean) [2, 10]: 8,753 ng · h/mL | geometric C max mean [2, 10]: 1,084 ng/mL | half-life [2]: < 5 h | accumulation ([2]; multiple doses, 1 day vs 7 days, T2DM patients): does not accumulate | t max ([2]; T2DM patients): 2.4 to 3.75 h | t max ([2]; healthy volunteers): 0.7 to 2.8 h | mean AUC [2, 11]: 1,297 μg/L · h | mean C max [2, 11]: 307.8 ng/mL

Compound: CC#CCn1c(N2CCC[C@@H](N)C2)nc2c1c(=O)n(Cc1nc(C)c3ccccc3n1)c(=O)n2C [linagliptin]
pharmacokinetics on coadministration of linagliptin and glyburide ([3]; linagliptin 5 mg/day × 6 days, glyburide single-dose 1.75 mg): not affected

Compound: N[C@@H](CC(=O)N1CCc2c(nc(C(F)(F)F)nc2C(F)(F)F)C1)CN1CC(F)(F)CCC1=O [Gemigliptin]
protein binding [4]: no strong protein-binding characteristics | t max ([1]; male, human, plasma, oral, 50 mg, t max,ss, median (min–max), plasma, day 6, gemigliptin 50 mg once daily only): 1.5 h | AUC ([1]; male, human, plasma, po, 50 mg): 798 ng·h/mL | Cmax ([1]; male, human, plasma, po, 50 mg, C max,ss, mean (SD), plasma, day 6, gemigliptin 50 mg once daily only, oral): 80.2 ng/mL | Pharmacokinetic effect on the co-administered drug [1]: nor did gemigliptin affect the pharmacokinetics of single-dose glimepiride | inhibitory or induction potential ([5]; gemigliptin and its metabolites, preclinical studies, ref Gemigliptin IB version 6.0, September 2012): very low | major metabolic route ([5]; preclinical studies, ref Gemigliptin IB version 6.0, September 2012): via cytochrome P450 (CYP) 3A4 | effects on cytochromes ([5]; stated as known, no reference given): no significant effects on cytochromes | Adverse events during dosing (events and participants) ([6]; repeated gemigliptin dosing, 50 mg/day, 23 participants): six AEs occurred in four participants | Adverse events considered possibly related to the study drug ([6]; rhinorrhea, constipation, and headache): three AEs in three participants were considered possibly related to the study drug | half-life ([7]; day 1 of a previous study using 24 h sampling): 7.4 to 9.3 h | accumulation ([7]; previous multiple-dose study): accumulation was reported | half-life ([7]; previous multiple-dose study): approximately 17 h | half-life ([7]; previously reported by multiple-dose studies, sampling ≤72 h after the last dose): 16.6 to 20.1 h | mean t ½ [7, 12]: 16.7 to 21.3 h | t max [7, 12]: 0.5 to 5.1 h

Compound: N[C@@H](CC(=O)N1CCn2c(nnc2C(F)(F)F)C1)Cc1cc(F)c(F)cc1F [sitagliptin]
effect on the pharmacokinetics of glyburide [3]: does not affect the pharmacokinetics of glyburide

t max, median (min–max) [1, 8]: 4.0 (3.0–6.0) h | t max, median (min–max) [1, 9]: 4.0 (3.0–6.0) h | AUClast, mean (SD) [1, 13]: 189.88 (52.77) ng · h/mL | C max, mean (SD) [1, 13]: 28.26 (8.40) ng/mL
Compound: CCC1=C(C)CN(C(=O)NCCc2ccc(S(=O)(=O)NC(=O)NC3CCC(CO)CC3)cc2)C1=O (stereo not drawn) [M1]

Compound: OC(Cn1cncn1)(Cn1cncn1)c1ccc(F)cc1F [fluconazole]
effect on plasma concentrations of glimepiride [3]: increase plasma concentrations of glimepiride

From publication PMC4153964 (Drugs in R&D, 2014)
